The source made the active and inactive calls. The rule behind the calls is not given here.
Experiments:
[1] = Cytotoxicity against human SupT1 cells assessed as dead cells at 1 uM after 24 hrs; assay type: functional, SUP-T1
Method in brief: (§1)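 Dienones added as DMSO solutions to cells in RPMI medium and incubated 24 h at 37°C. Cytotoxicity was scored as cell-membrane disruption by propidium iodide staining and expressed as percentage of dead cells, averaged over three independent experiments.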

[2] = Cytotoxicity against human HuT-102 cells assessed as dead cells at 1 uM after 24 hrs; assay type: functional; method in brief: as §1
[3] = Cytotoxicity against human MOLT3 cells assessed as dead cells at 1 uM after 24 hrs; assay type: functional, MOLT-3; method in brief: as §1
EL4 = test: Cytotoxicity against mouse EL4 cells assessed as dead cells at 1 uM after 24 hrs; assay type: functional; method in brief: as §1
[4] = Cytotoxicity against human NALM6 cells assessed as dead cells at 1 uM after 24 hrs; assay type: functional, NALM-6; method in brief: as §1
Raji = test: Cytotoxicity against human Raji cells assessed as dead cells at 1 uM after 24 hrs; assay type: functional; method in brief: as §1
Ramos = test: Cytotoxicity against human Ramos cells assessed as dead cells at 1 uM after 24 hrs; assay type: functional; method in brief: as §1
BJAB = test: Cytotoxicity against human BJAB cells assessed as dead cells at 1 uM after 24 hrs; assay type: functional; method in brief: as §1
YT = test: Cytotoxicity against human YT cells assessed as dead cells at 1 uM after 24 hrs; assay type: functional; method in brief: as §1
MCF7 = test: Cytotoxicity against human MCF7 cells assessed as dead cells at 1 uM after 24 hrs; assay type: functional; method in brief: as §1
[5] = Cytotoxicity against human MDA231 cells assessed as dead cells at 1 uM after 24 hrs; assay type: functional, MDA-MB-231; method in brief: as §1
HCC70 = test: Cytotoxicity against human HCC70 cells assessed as dead cells at 1 uM after 24 hrs; assay type: functional; method in brief: as §1
[6] = Cytotoxicity against human MCF10A cells assessed as dead cells at 1 uM after 24 hrs; assay type: cell-based; conditions: mcf-10a
Method in brief: (§2)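 Compounds added from DMSO solutions to cells in medium (RPMI; DMEM for Hs-27 fibroblasts) and incubated 24 h at 37°C. Membrane disruption scored by propidium iodide uptake. Result is percentage of dead cells, average of three independent experiments.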

DU-145 = test: Cytotoxicity against human DU145 cells assessed as dead cells at 1 uM after 24 hrs; assay type: functional; method in brief: as §1
[7] = Cytotoxicity against human 22Rvl cells assessed as dead cells at 1 uM after 24 hrs; assay type: functional; method in brief: as §1
LAPC4 = test: Cytotoxicity against human LAPC4 cells assessed as dead cells at 1 uM after 24 hrs; assay type: functional; method in brief: as §1
HS27 = test: Cytotoxicity against human HS27 cells assessed as dead cells at 1 uM after 24 hrs; assay type: cell-based; conditions: hs27, 24 h; method in brief: as §2
MOLT-4 [8] = test: Ratio of melphalan IC50 to compound IC50 for human Molt4/C8 cells; assay type: functional; conditions: pooled result: one value given for 4 cell lines, strains, targets or settings
MOLT-4 [9] = test: Ratio of curcumin IC50 to compound IC50 for human Molt4/C8 cells; assay type: functional; conditions: pooled result: one value given for 4 cell lines, strains, targets or settings
COLO 205 [10] = test: Ratio of 5-fluorouracil IC50 to compound IC50 for human COLO205 cells; assay type: functional; conditions: pooled result: one value given for 5 cell lines, strains, targets or settings
RPMI-8226 = test: Ratio of melphalan IC50 to compound IC50 for human RPMI8226 cells; assay type: functional; conditions: pooled result: one value given for 3 cell lines, strains, targets or settings
[11] = Antiproliferative activity against human Molt4/C8 cells after 72 hrs by coulter counting analysis; assay type: functional, cell-based; conditions: MOLT-4, 72 h
Method in brief: (§3)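 Cells exposed to a range of concentrations in RPMI 1640 at 37°C for 72 h. Surviving cells counted by Coulter counter. IC50 taken from concentration-response curves, mean ± SD of at least three independent experiments.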

CCRF-CEM [12] = test: Antiproliferative activity against human CEM cells after 72 hrs by coulter counting analysis; assay type: functional, cell-based; method in brief: as §3
HeLa = test: Antiproliferative activity against human HeLa cells after 72 hrs by coulter counting analysis; assay type: functional, cell-based; method in brief: as §3
L1210 = test: Antiproliferative activity against mouse L1210 cells after 72 hrs by coulter counting analysis; assay type: functional, cell-based; conditions: L1210, 72 h
[13] = Cytotoxicity against human NCI60 cells assessed as inhibition of tumor growth after 24 hrs; assay type: functional, cell-based; conditions: NCI60, 24 h
COLO 205 [14] = test: Cytotoxicity against human COLO205 cells assessed as inhibition of tumor growth after 24 hrs; assay type: functional, cell-based; conditions: COLO 205, 24 h
HCC 2998 = test: Cytotoxicity against human HCC2998 cells assessed as inhibition of tumor growth after 24 hrs; assay type: functional, cell-based; conditions: HCC 2998, 24 h
[15] = Cytotoxicity against human HCT15 cells assessed as inhibition of tumor growth after 24 hrs; assay type: functional, cell-based; conditions: HCT-15, 24 h
KM12 = test: Cytotoxicity against human KM12 cells assessed as inhibition of tumor growth after 24 hrs; assay type: functional, cell-based; conditions: KM12, 24 h
SW-620 = test: Cytotoxicity against human SW620 cells assessed as inhibition of tumor growth after 24 hrs; assay type: functional, cell-based; conditions: SW-620, 24 h
HL-60(TB) = test: Antileukemic activity against human HL-60(TB) cells assessed as inhibition of tumor growth after 24 hrs; assay type: functional, cell-based; conditions: HL-60, 24 h
K562 = test: Antileukemic activity against human K562 cells assessed as inhibition of tumor growth after 24 hrs; assay type: functional, cell-based; conditions: K562, 24 h
[16] = Antileukemic activity against human RPMI8226 cells assessed as inhibition of tumor growth after 24 hrs; assay type: functional, cell-based; conditions: rpmi-8226
SR = test: Antileukemic activity against human SR cells assessed as inhibition of tumor growth after 24 hrs; assay type: functional, cell-based
Jurkat = test: Cytotoxicity against human Jurkat cells assessed as dead cells at 1 uM after 24 hrs; assay type: functional; method in brief: as §1
CCRF-CEM [17] = test: Cytotoxicity against human CEM cells assessed as dead cells at 1 uM after 24 hrs; assay type: functional; method in brief: as §1
CCRF-CEM [18] = test: Induction of apoptosis in human CEM T-lymphocytes assessed as necrotic cells at 1 uM after 24 hrs by Annexin V/propidium iodide staining-based FITC analysis (reference value: 0.2%); assay type: functional
CCRF-CEM [19] = test: Induction of apoptosis in human CEM T-lymphocytes assessed as late apoptotic cells at 1 uM after 24 hrs by Annexin V/propidium iodide staining-based FITC analysis (reference value: 0.8%); assay type: functional
CCRF-CEM [20] = test: Induction of apoptosis in human CEM T-lymphocytes assessed as viable cells at 1 uM after 24 hrs by Annexin V/propidium iodide staining-based FITC analysis (reference value: 93.4%); assay type: functional; conditions: read-out: Activity
CCRF-CEM [21] = test: Induction of apoptosis in human CEM T-lymphocytes assessed as early apoptotic cells at 1 uM after 24 hrs by Annexin V/propidium iodide staining-based FITC analysis (reference value: 5.6%); assay type: functional
CCRF-CEM [22] = test: Induction of apoptosis in human CEM T-lymphocytes assessed as caspase3 activation at necrotic cell stage at 1 uM after 8 hrs by flow cytometric analysis (reference value: 0%); assay type: functional
CCRF-CEM [23] = test: Induction of apoptosis in human CEM T-lymphocytes assessed as late apoptotic at necrotic cell stage at 1 uM after 8 hrs by flow cytometric analysis (reference value: 0%); assay type: functional
CCRF-CEM [24] = test: Induction of apoptosis in human CEM T-lymphocytes assessed as viable at necrotic cell stage at 1 uM after 8 hrs by flow cytometric analysis (reference value: 95.7%); assay type: functional
CCRF-CEM [25] = test: Induction of apoptosis in human CEM T-lymphocytes assessed as early apoptotic at necrotic cell stage at 1 uM after 8 hrs by flow cytometric analysis (reference value: 4.3%); assay type: functional
CCRF-CEM [26] = test: Cytotoxicity against human CEM T-lymphocytes assessed as mitochondrial membrane depolarization at 1 uM after 8 hrs by JC-1 red/green staining analysis; assay type: functional, cell-based
Method in brief: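 CEM cells (RPMI-1640, 10% FBS, 50,000 per well) were exposed to 1 μM compound for 8 h at 37°C, 5% CO2, in triplicate. They were then stained with 2 μM JC-1; the red signal marks polarized mitochondria and the green signal marks depolarized ones. Green-emitting cells were counted by flow cytometry, about 10,000 events. Controls: untreated, DMSO and CCCP 50 μM.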

SMILES | Activity [1] [%] | Activity [2] [%] | Activity [3] [%] | Activity (EL4) [%] | Activity [4] [%] | Activity (Raji) [%] | Activity (Ramos) [%] | Activity (BJAB) [%] | Activity (YT) [%] | Activity (MCF7) [%] | Activity [5] [%] | Activity (HCC70) [%] | Activity [6] [%] | Activity (DU-145) [%] | Activity [7] [%] | Activity (LAPC4) [%] | IC50 [11] [nM] | IC50 (CCRF-CEM [12]) [nM] | IC50 (HeLa) [nM] | IC50 (L1210) [nM] | other results
COc1cc(/C=C2\CN(C(=O)C(=O)N3C/C(=C\c4cc(OC)c(OC)c(OC)c4)C(=O)/C(=C/c4cc(OC)c(OC)c(OC)c4)C3)C/C(=C\c3cc(OC)c(OC)c(OC)c3)C2=O)cc(OC)c1OC | 38.2 | 50.5 | 30.3 | 33.8 | 67.6 | 55.7 | 65.1 | 60.9 | 13 | 43.2 | 4.7 | 7.3 | 7.6 | 41.3 | 3.4 | 9.7 | 47 | 325 | 246 | 182 | Activity (HS27): 15.4%; Ratio IC50 (MOLT-4 [8]): 13.5; Ratio IC50 (MOLT-4 [9]): 63.8; Ratio IC50 (COLO 205 [10]): 121; Ratio IC50 (RPMI-8226): 1418; IC50 [13]: 60 nM; IC50 (COLO 205 [14]): 70 nM; IC50 (HCC 2998): 100 nM; IC50 [15]: 70 nM; IC50 (KM12): 60 nM; IC50 (SW-620): 30 nM; IC50 (HL-60(TB)): 70 nM; IC50 (K562): 30 nM; IC50 [16]: 20 nM; IC50 (SR): 20 nM; Activity (Jurkat): 78.7%; Activity (CCRF-CEM [17]): 84.1%
COc1ccc(/C=C2/CN(C(=O)CC(=O)N3C/C(=C\c4ccc(OC)c(OC)c4)C(=O)/C(=C/c4ccc(OC)c(OC)c4)C3)C/C(=C\c3ccc(OC)c(OC)c3)C2=O)cc1OC | 31 | 51.6 | 2.6 | 43.7 | 63.9 | 50.8 | 88.6 | 61 | 32.3 | 23 | 1.8 | 2.1 | 6.1 | 67.4 | 2 | 20.6 | 388 | 348 | 370 | 378 | Activity (HS27): 6.4%; Activity (CCRF-CEM [18]): 3.9%; Activity (CCRF-CEM [19]): 23.3%; viability at 1 µM (CCRF-CEM [20]): 2.5%; Activity (CCRF-CEM [21]): 70.2%; Activity (CCRF-CEM [22]): 0%; Activity (CCRF-CEM [23]): 0%; Activity (CCRF-CEM [24]): 87.7%; Activity (CCRF-CEM [25]): 12.3%; Activity (CCRF-CEM [26]): Active; Activity (Jurkat): 83.9%; Activity (CCRF-CEM [17]): 77.6%
COc1cc(/C=C2/CN(C(=O)CC(=O)N3C/C(=C\c4cc(OC)c(OC)c(OC)c4)C(=O)/C(=C/c4cc(OC)c(OC)c(OC)c4)C3)C/C(=C\c3cc(OC)c(OC)c(OC)c3)C2=O)cc(OC)c1OC |  |  |  |  |  |  |  |  |  |  |  |  |  |  |  |  | 60 | 284 | 216 | 214 | Ratio IC50 (MOLT-4 [8]): 14.2; Ratio IC50 (MOLT-4 [9]): 66.8; Ratio IC50 (COLO 205 [10]): 141; Ratio IC50 (RPMI-8226): 1890; IC50 [13]: 50 nM; IC50 (COLO 205 [14]): 60 nM; IC50 (HCC 2998): 100 nM; IC50 [15]: 30 nM; IC50 (KM12): 40 nM; IC50 (SW-620): 50 nM; IC50 (HL-60(TB)): 40 nM; IC50 (K562): 30 nM; IC50 [16]: 50 nM; IC50 (SR): 10 nM
COc1ccc(/C=C2\CN(C(=O)C(=O)N3C/C(=C\c4ccc(OC)c(OC)c4)C(=O)/C(=C/c4ccc(OC)c(OC)c4)C3)C/C(=C\c3ccc(OC)c(OC)c3)C2=O)cc1OC | 33 | 50.9 | 31.8 | 46.5 | 60.7 | 56.3 | 87.4 | 62.8 | 39.2 | 17.7 | 4.6 | 3.9 | 5.8 | 45.7 | 38.2 | 35.4 | 779 | 4360 | 4430 | 6310 | Activity (HS27): 10.2%; Activity (CCRF-CEM [18]): 33.8%; Activity (CCRF-CEM [19]): 38%; viability at 1 µM (CCRF-CEM [20]): 15.4%; Activity (CCRF-CEM [21]): 12.8%; Activity (CCRF-CEM [22]): 0%; Activity (CCRF-CEM [23]): 0%; Activity (CCRF-CEM [24]): 91%; Activity (CCRF-CEM [25]): 9%; Activity (CCRF-CEM [26]): Active; Activity (Jurkat): 84.8%; Activity (CCRF-CEM [17]): 88.1%
